Measured values from ChEMBL document CHEMBL1770107, “Design and synthesis of antifungal benzoheterocyclic derivatives by scaffold hopping” (2011).
In brackets after ≈: the same amount, converted by molar mass.

How the values were obtained:
Format in all cases: functional
Candida albicans = assay: Antimicrobial activity against Candida albicans after 24 hrs by NCCLS method
Outline: (§1)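 Broth serial-dilution MIC in 96-well plates, RPMI 1640 buffered with 0.165 M MOPS. Strains from ATCC or clinical isolates; fluconazole reference. MIC = lowest concentration giving ≥80% growth inhibition (turbidity) versus drug-free control. Read at 24 h for Candida spp., 72 h for C. neoformans, 7 days for filamentous fungi.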

Cryptococcus neoformans = assay: Antimicrobial activity against Cryptococcus neoformans after 72 hrs by NCCLS method; outline: as §1
Candida tropicalis = assay: Antimicrobial activity against Candida tropicalis after 24 hrs by NCCLS method; outline: as §1
Aspergillus fumigatus = assay: Antimicrobial activity against Aspergillus fumigatus after 7 days by NCCLS method; conditions: 168 h; outline: as §1
Candida parapsilosis = assay: Antimicrobial activity against Candida parapsilosis after 24 hrs by NCCLS method; conditions: Lodderomyces parapsilosis; outline: as §1
Pichia kudriavzevii = assay: Antimicrobial activity against Candida krusei after 24 hrs by NCCLS method; outline: as §1
Trichophyton rubrum = assay: Antimicrobial activity against Trichophyton rubrum after 7 days by NCCLS method; conditions: 168 h; outline: as §1
Nannizzia gypsea = assay: Antimicrobial activity against Microsporum gypseum after 7 days by NCCLS method; conditions: 168 h; outline: as §1

For `CCCCCCCCN1CCc2c(c3cc(F)ccc3n2C)C1`, the MIC80 (Candida albicans) was 64 µg/mL (≈ 202 µM), the MIC80 (Cryptococcus neoformans) was greater than 64 µg/mL and the MIC80 (Candida tropicalis) was greater than 64 µg/mL. The MIC80 (Aspergillus fumigatus) was greater than 64 µg/mL, the MIC80 (Candida parapsilosis) was 64 µg/mL (≈ 202 µM) and the MIC80 (Pichia kudriavzevii) was greater than 64 µg/mL.
`CCCCCCN1CCc2c(c3cc(Cl)ccc3n2C)C1` showed an MIC80 (Candida albicans) greater than 64 µg/mL, an MIC80 (Cryptococcus neoformans) greater than 64 µg/mL and an MIC80 (Candida tropicalis) greater than 64 µg/mL. It also gave an MIC80 (Aspergillus fumigatus) of 64 µg/mL (≈ 210 µM), an MIC80 (Candida parapsilosis) greater than 64 µg/mL and an MIC80 (Pichia kudriavzevii) of 64 µg/mL (≈ 210 µM).
`CCCCCCCN1CCc2c(c3cc(Cl)ccc3n2C)C1` gave an MIC80 (Candida albicans) greater than 64 µg/mL, an MIC80 (Cryptococcus neoformans) greater than 64 µg/mL and an MIC80 (Candida tropicalis) greater than 64 µg/mL. It also gave an MIC80 (Aspergillus fumigatus) greater than 64 µg/mL, an MIC80 (Candida parapsilosis) greater than 64 µg/mL and an MIC80 (Pichia kudriavzevii) greater than 64 µg/mL.
In the case of `CCCCCCCCN1CCc2c(c3cc(Cl)ccc3n2C)C1`, the MIC80 (Candida albicans) is reported as greater than 64 µg/mL, the MIC80 (Cryptococcus neoformans) is reported as greater than 64 µg/mL and the MIC80 (Candida tropicalis) is reported as greater than 64 µg/mL. It also gave an MIC80 (Aspergillus fumigatus) greater than 64 µg/mL, an MIC80 (Candida parapsilosis) of 64 µg/mL (≈ 192 µM) and an MIC80 (Pichia kudriavzevii) of 64 µg/mL (≈ 192 µM).
For `CCCCCCN1CCc2c(c3cc(Br)ccc3n2C)C1`, the MIC80 (Candida albicans) was greater than 64 µg/mL, the MIC80 (Cryptococcus neoformans) was greater than 64 µg/mL and the MIC80 (Candida tropicalis) was greater than 64 µg/mL. For the same compound, the MIC80 (Aspergillus fumigatus) was 64 µg/mL (≈ 183 µM), the MIC80 (Candida parapsilosis) was greater than 64 µg/mL and the MIC80 (Pichia kudriavzevii) was greater than 64 µg/mL.
`CCCCCCCN1CCc2c(c3cc(Br)ccc3n2C)C1` gave an MIC80 (Candida albicans) greater than 64 µg/mL, an MIC80 (Cryptococcus neoformans) of 64 µg/mL (≈ 176 µM) and an MIC80 (Candida tropicalis) greater than 64 µg/mL. The MIC80 (Aspergillus fumigatus) was greater than 64 µg/mL, the MIC80 (Candida parapsilosis) was 64 µg/mL (≈ 176 µM) and the MIC80 (Pichia kudriavzevii) was greater than 64 µg/mL.
In the case of `CCCCCCCCN1CCc2c(c3cc(Br)ccc3n2C)C1`, the MIC80 (Candida albicans) is reported as 64 µg/mL (≈ 170 µM), the MIC80 (Cryptococcus neoformans) is reported as 64 µg/mL (≈ 170 µM) and the MIC80 (Candida tropicalis) is reported as greater than 64 µg/mL. The MIC80 (Aspergillus fumigatus) was greater than 64 µg/mL, the MIC80 (Candida parapsilosis) was 16 µg/mL (≈ 42.4 µM) and the MIC80 (Pichia kudriavzevii) was greater than 64 µg/mL.
For `CCCCCCN1CCc2c(c3cc(I)ccc3n2C)C1`, the MIC80 (Candida albicans) was greater than 64 µg/mL, the MIC80 (Cryptococcus neoformans) was greater than 64 µg/mL and the MIC80 (Candida tropicalis) was greater than 64 µg/mL. For the same compound, the MIC80 (Aspergillus fumigatus) was greater than 64 µg/mL, the MIC80 (Candida parapsilosis) was 64 µg/mL (≈ 161 µM) and the MIC80 (Pichia kudriavzevii) was greater than 64 µg/mL.
`CCCCCCCN1CCc2c(c3cc(I)ccc3n2C)C1` was tested, and the MIC80 (Candida albicans) was greater than 64 µg/mL, the MIC80 (Cryptococcus neoformans) was greater than 64 µg/mL and the MIC80 (Candida tropicalis) was greater than 64 µg/mL. It also gave an MIC80 (Aspergillus fumigatus) greater than 64 µg/mL, an MIC80 (Candida parapsilosis) of 64 µg/mL (≈ 156 µM) and an MIC80 (Pichia kudriavzevii) greater than 64 µg/mL.
Compound `CCCCCCCCN1CCc2c(c3cc(I)ccc3n2C)C1` has an MIC80 (Candida albicans) of 64 µg/mL (≈ 151 µM), an MIC80 (Cryptococcus neoformans) greater than 64 µg/mL and an MIC80 (Candida tropicalis) greater than 64 µg/mL. The MIC80 (Aspergillus fumigatus) was greater than 64 µg/mL, the MIC80 (Candida parapsilosis) was 16 µg/mL (≈ 37.7 µM) and the MIC80 (Pichia kudriavzevii) was 64 µg/mL (≈ 151 µM).
With `CCCCCCN1CCc2c(c3cc(C)ccc3n2C)C1` the MIC80 (Candida albicans) was 64 µg/mL (≈ 225 µM), the MIC80 (Cryptococcus neoformans) was 64 µg/mL (≈ 225 µM) and the MIC80 (Candida tropicalis) was 64 µg/mL (≈ 225 µM). For the same compound, the MIC80 (Aspergillus fumigatus) was 64 µg/mL (≈ 225 µM), the MIC80 (Candida parapsilosis) was 64 µg/mL (≈ 225 µM) and the MIC80 (Pichia kudriavzevii) was 16 µg/mL (≈ 56.2 µM).
`CCCCCCCN1CCc2c(c3cc(C)ccc3n2C)C1` was tested, and the MIC80 (Candida albicans) was 16 µg/mL (≈ 53.6 µM), the MIC80 (Cryptococcus neoformans) was greater than 64 µg/mL and the MIC80 (Candida tropicalis) was 64 µg/mL (≈ 214 µM). It also gave an MIC80 (Aspergillus fumigatus) of 16 µg/mL (≈ 53.6 µM), an MIC80 (Candida parapsilosis) of 16 µg/mL (≈ 53.6 µM) and an MIC80 (Pichia kudriavzevii) of 64 µg/mL (≈ 214 µM).
`CCCCCCCCN1CCc2c(c3cc(C)ccc3n2C)C1` showed an MIC80 (Candida albicans) of 16 µg/mL (≈ 51.2 µM), an MIC80 (Cryptococcus neoformans) greater than 64 µg/mL and an MIC80 (Candida tropicalis) of 64 µg/mL (≈ 205 µM). For the same compound, the MIC80 (Aspergillus fumigatus) was 16 µg/mL (≈ 51.2 µM), the MIC80 (Candida parapsilosis) was 16 µg/mL (≈ 51.2 µM) and the MIC80 (Pichia kudriavzevii) was 64 µg/mL (≈ 205 µM).
For `OC(Cn1cncn1)(Cn1cncn1)c1ccc(F)cc1F` [FLUCONAZOLE], the MIC80 (Candida albicans) was 1 µg/mL (≈ 3.27 µM), the MIC80 (Cryptococcus neoformans) was 1 µg/mL (≈ 3.27 µM) and the MIC80 (Candida tropicalis) was 1 µg/mL (≈ 3.27 µM). The MIC80 (Trichophyton rubrum) was 4 µg/mL (≈ 13.1 µM), the MIC80 (Aspergillus fumigatus) was greater than 64 µg/mL and the MIC80 (Nannizzia gypsea) was 16 µg/mL (≈ 52.2 µM). The MIC80 (Candida parapsilosis) was 1 µg/mL (≈ 3.27 µM) and the MIC80 (Pichia kudriavzevii) was 0.5 µg/mL (≈ 1.63 µM).
